Laboratory results reported in PMC2939729 (Cancer cell, 2010).

What was measured:
BMK1 = BMK1 (Homo sapiens, UniProt Q13164); assay: in vitro ATP-site competition binding assay, panel of 402 kinases; settings: 10 μM inhibitor
[1] = test system: BMK1-dependent transactivating activity of MEF2C; assay: Trans-reporter assay of BMK1-dependent MEF2C transactivating activity in HEK293; format: cell-based; settings: HEK293, 5 μM for 16 hr, luciferase
[2] = test system: xenografted human (HeLa) or syngeneic mouse (LL/2) tumors; assay: In vivo tumorigenesis experiments; parameters: species or system mice
Outline: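 Tumour cells in DMEM were injected s.c. into the right flank of 6-week-old mice: HeLa at 5 × 10^5 into Nod/Scid mice, or LL/2 at 1 × 10^6 into C57Bl/6 mice. Groups of 6 received 50 mg/kg i.p. twice daily, starting day 1, 7 or 14 (HeLa, to day 28) or day 1, 7 or 10 (LL/2, to day 17). Controls received carrier solution. Tumours were measured by caliper every 2–3 days, volume = L × W² × 0.52. BrdU was detected in tumour sections with anti-BrdU antibody, DAPI counterstain (6 mice, 9 slices). Student's t test was used.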

ERK1/2 = assay: EGF-induced ERK1/2 activation in HeLa cells; format: cell-based, human; settings: 1 μM compound for one hour, EGF 17 min

Sequence of BMK1 (Q13164 whole entry, species assumed): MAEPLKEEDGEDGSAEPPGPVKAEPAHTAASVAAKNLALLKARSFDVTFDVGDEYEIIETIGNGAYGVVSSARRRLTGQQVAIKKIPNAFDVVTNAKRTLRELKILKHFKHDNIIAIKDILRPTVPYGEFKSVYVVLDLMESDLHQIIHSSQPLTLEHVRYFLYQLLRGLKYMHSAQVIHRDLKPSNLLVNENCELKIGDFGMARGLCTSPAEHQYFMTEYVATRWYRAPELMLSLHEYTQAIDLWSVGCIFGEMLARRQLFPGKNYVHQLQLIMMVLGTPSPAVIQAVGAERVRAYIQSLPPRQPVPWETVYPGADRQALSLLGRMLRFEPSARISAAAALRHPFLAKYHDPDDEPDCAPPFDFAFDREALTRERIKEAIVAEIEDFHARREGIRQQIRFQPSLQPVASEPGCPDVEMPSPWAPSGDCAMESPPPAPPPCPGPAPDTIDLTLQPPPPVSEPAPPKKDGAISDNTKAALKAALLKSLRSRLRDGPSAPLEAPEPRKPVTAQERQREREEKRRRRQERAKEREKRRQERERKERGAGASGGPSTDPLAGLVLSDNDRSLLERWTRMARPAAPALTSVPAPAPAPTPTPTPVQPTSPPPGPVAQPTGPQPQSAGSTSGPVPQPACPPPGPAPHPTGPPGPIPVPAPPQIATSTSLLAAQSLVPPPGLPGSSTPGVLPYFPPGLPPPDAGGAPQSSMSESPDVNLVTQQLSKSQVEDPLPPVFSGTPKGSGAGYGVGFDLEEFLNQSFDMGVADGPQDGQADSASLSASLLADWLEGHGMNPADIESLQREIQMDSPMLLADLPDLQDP

CCOc1cc(N2CCC(O)CC2)ccc1Nc1ncc2c(n1)N(C)c1ccccc1C(=O)N2C [XMD8-92]
displacement by XMD8-92 (BMK1): greater than 90%
BMK1-dependent transactivating activity of MEF2C [1]: dramatically reduced
incorporation of BrdU during tumor cell division ([2]; HeLa or LL/2 tumor sections, immuno-staining): effectively inhibited
inhibition of tumor growth ([2]; mice, 50 mg/kg twice a day intraperitoneally): 95%
side effects to the animals ([2]; tumor-bearing mice, 50 mg/kg twice a day intraperitoneally): without obvious side effects
Growth factor-induced activation of cellular ERK1/2 (ERK1/2): but not the structurally similar ERK1/2
